Measured values as given in ChEMBL document CHEMBL3352460, “Synthesis and biological evaluation of novel biaryl type α-noscapine congeners” (Bioorg Med Chem Lett, 2014).
The source made the active and inactive calls. No cut-off for these calls is given here.

Columns and labels:
Assay type in all cases: functional, cell-based
HeLa = assay: Antiproliferative activity against human HeLa cells after 72 hrs by MTS assay
Method in brief: (§1)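 Cells grown in medium with L-glutamine, 10% fetal bovine serum and 1% penicillin/streptomycin, seeded at 5 × 10³ cells per well, then exposed for 72 h to a rising concentration series. Proliferation read by MTS reagent: 3 h incubation, absorbance at 490 nm. IC50 given as mean ± S.D. of three separate experiments.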

MCF7 [1] = assay: Antiproliferative activity against human MCF7 cells after 72 hrs by MTS assay; details: MCF7, 72 h; method in brief: as §1
A549 = assay: Antiproliferative activity against human A549 cells after 72 hrs by MTS assay; details: A549, 72 h; method in brief: as §1
MCF7 [2] = assay: Induction of apoptosis in human MCF7 cells assessed as condensed chromatin at 25 uM after 72 hrs by DAPI staining-based fluorescence analysis
Method in brief: (§2)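 MCF-7 cells (2 × 10³) grown on poly-L-lysine-coated coverslips, treated at 25 µM for 72 h. Then fixed in cold methanol, washed in PBS, stained with DAPI and mounted. Nuclei imaged by fluorescence microscopy; apoptosis scored by nuclear condensation, membrane blebs and apoptotic bodies.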

MCF7 [3] = assay: Induction of apoptosis in human MCF7 cells assessed as fragmented nuclei at 25 uM after 72 hrs by DAPI staining-based fluorescence analysis; method in brief: as §2

COc1ccc2c(c1OC)C(=O)O[C@@H]2[C@H]1c2c(c(-c3ccc(C(F)(F)F)cc3)c3c(c2OC)OCO3)CCN1C
IC50 (HeLa): 22.8 µM | IC50 (MCF7 [1]): 41.3 µM | IC50 (A549): 57.3 µM

C=Cc1ccc(-c2c3c(c(OC)c4c2OCO4)[C@H]([C@H]2OC(=O)c4c2ccc(OC)c4OC)N(C)CC3)cc1
Activity (MCF7 [2]): Active | IC50 (HeLa): 20.3 µM | Activity (MCF7 [3]): Active | IC50 (MCF7 [1]): 34.3 µM | IC50 (A549): 42.7 µM

CCOC(=O)c1ccc(-c2c3c(c(OC)c4c2OCO4)[C@H]([C@H]2OC(=O)c4c2ccc(OC)c4OC)N(C)CC3)cc1
Activity (MCF7 [2]): Active | IC50 (HeLa): 21.2 µM | Activity (MCF7 [3]): Active | IC50 (MCF7 [1]): 40.7 µM | IC50 (A549): 53.1 µM

COc1ccc2c(c1OC)C(=O)O[C@@H]2[C@H]1c2c(c(-c3cccc(NC(C)=O)c3)c3c(c2OC)OCO3)CCN1C
Activity (MCF7 [2]): Active | IC50 (HeLa): 9.2 µM | Activity (MCF7 [3]): Active | IC50 (MCF7 [1]): 17.8 µM | IC50 (A549): 32.6 µM

COc1ccc2c(c1OC)C(=O)O[C@@H]2[C@H]1c2c(c(-c3cccnc3)c3c(c2OC)OCO3)CCN1C
IC50 (HeLa): 8.9 µM | IC50 (MCF7 [1]): 16.6 µM | IC50 (A549): 31.6 µM

COc1ccc2c(c1OC)C(=O)O[C@@H]2[C@H]1c2c(cc3c(c2OC)OCO3)CCN1C [NOSCAPINE]
IC50 (HeLa): 24 µM | IC50 (MCF7 [1]): 42.3 µM | IC50 (A549): 62.9 µM

CCOC(=O)c1cc(-c2c3c(c(OC)c4c2OCO4)[C@H]([C@H]2OC(=O)c4c2ccc(OC)c4OC)N(C)CC3)ccc1Cl
Activity (MCF7 [2]): Active | IC50 (HeLa): 9 µM | Activity (MCF7 [3]): Active | IC50 (MCF7 [1]): 18.8 µM | IC50 (A549): 33.8 µM
